Four compounds from ChEMBL document CHEMBL4004850, “Rational design of reversible inhibitors for trehalose 6-phosphate phosphatases” (Eur J Med Chem, 2017) can be followed below.

Test [1] addresses T1, Trehalose-phosphatase (Brugia malayi) (UniProt A8NS89).
T1 sequence (whole entry): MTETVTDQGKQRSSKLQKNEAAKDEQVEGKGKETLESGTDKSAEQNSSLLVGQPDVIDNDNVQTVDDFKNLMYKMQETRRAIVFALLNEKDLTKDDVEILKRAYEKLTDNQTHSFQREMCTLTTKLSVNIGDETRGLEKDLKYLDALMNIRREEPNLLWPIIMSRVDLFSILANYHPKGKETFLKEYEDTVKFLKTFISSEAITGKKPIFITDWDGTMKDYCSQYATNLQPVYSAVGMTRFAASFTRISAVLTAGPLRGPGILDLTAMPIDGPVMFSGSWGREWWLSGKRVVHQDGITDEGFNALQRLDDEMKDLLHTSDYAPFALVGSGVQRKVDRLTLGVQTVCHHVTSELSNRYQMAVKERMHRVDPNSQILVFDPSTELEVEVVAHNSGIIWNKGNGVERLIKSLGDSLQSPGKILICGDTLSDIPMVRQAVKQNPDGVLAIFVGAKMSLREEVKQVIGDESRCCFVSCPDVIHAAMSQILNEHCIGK
Kind of test: Inhibition of Brugia malayi T6PP using T6P as substrate assessed as fraction of enzyme unbound with compound by measuring ratio of initial velocities of T6P substrate hydrolysis in presence and absence of compound at 1 mM […] by BioMol green dye based HTS assay.

For test [2], the system named is Ascaris suum. The experiment in a line: Inhibition of Ascaris suum T6PP using T6P as substrate assessed as fraction of enzyme unbound with compound by measuring ratio of initial velocities of T6P substrate hydrolysis in presence and absence of compound at 1 mM after 5 mins by BioMol green dye based HTS assay. An outline of the steps: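 T6P is at half saturation ([T6P] = Km), with and without 1 mM inhibitor, at 25 °C. Released phosphate is detected with dye (30 min incubation) by A625. The reported value is V_I/V, the initial-velocity ratio.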

Test [3] relates to Shigella boydii. Kind of test: Inhibition of Shigella boydii T6PP using T6P as substrate assessed as fraction of enzyme unbound with compound by measuring ratio of initial velocities of T6P substrate hydrolysis in presence and absence of compound at 1 mM after 5 mins by BioMol green dye based HTS assay. An outline of the steps:
(§1)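 Freshly purified St-T6PP or Sb-T6PP (5–25 nM) in 50 mM Hepes pH 7.5, 25 mM NaCl, 2 mM MgCl₂, 5% glycerol at 25 °C. T6P at half saturation (Km) for each enzyme. Hydrolysis rate was compared with and without 1 mM inhibitor; phosphate read at 625 nm after 30 min incubation. The ratio VI/V gives the fraction of enzyme not inhibitor-bound.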

For test [4], the system named is Salmonella enterica subsp. enterica serovar Typhimurium. Kind of test: Inhibition of Salmonella typhimurium T6PP using T6P as substrate assessed as fraction of enzyme unbound with compound by measuring ratio of initial velocities of T6P substrate hydrolysis in presence and absence of compound at 1 mM after 5 mins by BioMol green dye based HTS assay. An outline of the steps:
as §1

The subject of test [5] is Ascaris suum. The experiment in a line: Activity at Ascaris suum T6PP.
The test system of test [6] is Mycobacterium tuberculosis. The experiment in a line: Activity at Mycobacterium tuberculosis T6PP.
Test [7] relates to Shigella boydii. Kind of test: Activity at Shigella boydii T6PP.
The test system of test [8] is Salmonella enterica subsp. enterica serovar Typhimurium. Kind of test: Activity at Salmonella typhimurium T6PP.
Test [9] has as its target T2, Trehalose-phosphatase (Brugia malayi, UniProt A8NS89).
T2 sequence (A8NS89 whole entry): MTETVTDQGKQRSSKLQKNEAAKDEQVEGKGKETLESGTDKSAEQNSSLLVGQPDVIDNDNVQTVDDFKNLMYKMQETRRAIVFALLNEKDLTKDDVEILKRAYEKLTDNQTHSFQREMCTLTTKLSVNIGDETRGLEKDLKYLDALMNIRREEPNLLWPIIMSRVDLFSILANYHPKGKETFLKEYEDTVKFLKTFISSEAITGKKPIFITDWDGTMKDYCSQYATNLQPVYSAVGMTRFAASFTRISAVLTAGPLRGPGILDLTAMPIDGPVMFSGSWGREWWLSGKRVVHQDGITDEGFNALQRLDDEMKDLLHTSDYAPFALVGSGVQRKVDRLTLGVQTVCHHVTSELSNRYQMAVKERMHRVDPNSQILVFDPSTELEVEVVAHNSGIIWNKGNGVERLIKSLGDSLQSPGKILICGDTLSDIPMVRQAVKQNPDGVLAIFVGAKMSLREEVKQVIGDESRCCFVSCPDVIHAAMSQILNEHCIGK
The experiment in a line: Reversible competitive inhibition of Brugia malayi T6PP using T6P as substrate by Lineweaver-Burk plot analysis.

The nature of test [10]: Inhibition of Ascaris suum T6PP using T6P as substrate by Lineweaver-Burk plot analysis.
Test [11] concerns Ascaris suum. The experiment in a line: Inhibition of Ascaris suum T6PP assessed as Vmax for substrate using T6P as substrate by Lineweaver-Burk plot analysis. An outline of the steps:
(§2)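 Continuous phosphate-release assay (EnzChek, MESG/purine nucleoside phosphorylase) at 25 °C. Initial velocities of T6P hydrolysis by T6PP were taken at varied T6P with inhibitor at 0, Ki and 2×Ki. Km and Vmax come from double-reciprocal plots.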

The subject of test [12] is Ascaris suum. The experiment in a line: Inhibition of Ascaris suum T6PP assessed as Km for substrate using T6P as substrate by Lineweaver-Burk plot analysis. The essentials: as §2
Test [13] has as its target T2, Trehalose-phosphatase. Kind of test: Competitive inhibition of Brugia malayi T6PP using T6P as substrate by Lineweaver-Burk plot analysis. An outline of the steps: as §2
Test [14] is described as follows: Inhibition of Shigella boydii T6PP using T6P as substrate by Lineweaver-Burk plot analysis. An outline of the steps:
as §2

Test [15] in a line: Inhibition of Salmonella typhimurium T6PP using T6P as substrate by Lineweaver-Burk plot analysis. The arrangement: species or system Salmonella enterica subsp. enterica serovar Typhimurium. An outline of the steps: as §2
Test [16] concerns Shigella boydii. Kind of test: Inhibition of Shigella boydii T6PP assessed as Vmax for substrate using T6P as substrate by Lineweaver-Burk plot analysis. An outline of the steps:
as §2

Test [17] has as its system Shigella boydii. The experiment in a line: Inhibition of Shigella boydii T6PP assessed as Km for substrate using T6P as substrate by Lineweaver-Burk plot analysis. An outline of the steps:
as §2

In test [18] the test system is Salmonella enterica subsp. enterica serovar Typhimurium. Kind of test: Inhibition of Salmonella typhimurium T6PP assessed as Vmax for substrate using T6P as substrate by Lineweaver-Burk plot analysis. An outline of the steps:
as §2

The test system is the same in test [19]. The experiment in a line: Inhibition of Salmonella typhimurium T6PP assessed as Km for substrate using T6P as substrate by Lineweaver-Burk plot analysis. An outline of the steps: as §2
A further test concerns Escherichia coli. Conditions: 200 uM.
In test [20] the test system is Bacteroides thetaiotaomicron. Conditions: 200 uM.

For `O=P(O)(O)OC[C@H]1O[C@@H](Oc2ccccc2)[C@H](O)[C@@H](O)[C@@H]1O`, the Ratio in test [1] turned out to be 0.79; in the test on Ascaris suum [2], 0.98; in the test on Shigella boydii [3], 0.94; in [4] it was 0.77. Further, the kcat in the test on Ascaris suum [5] came out at 0.96 ×10⁻² /s; in [6], 0.71 ×10⁻² /s; in the test on Shigella boydii [7] it was 0.71 ×10⁻² /s; in test [8] it was 0.41 ×10⁻² /s.

Usually Ki stands for a dissociation constant, usually derived from enzyme kinetics or from competition with a known ligand. A low value points to a stronger hold on the target. As for `O=S(=O)(O)OC[C@H]1O[C@@H](Oc2ccccc2)[C@H](O)[C@@H](O)[C@@H]1O`, the Ratio in [1] was 0.52; in the test with Ascaris suum [2] it was 0.92; with Shigella boydii [3], 0.76; in test [4], 0.81. At Trehalose-phosphatase [9], this compound showed a Ki of 800 to 830 µM.

Usually Vmax stands for the top rate of the reaction or transport when substrate is in excess. A word on the Km: it is the substrate concentration at which the rate is half of its maximum. For `O=S(=O)(O)OC[C@H]1O[C@@H](Oc2ccc(-c3ccccc3)cc2)[C@H](O)[C@@H](O)[C@@H]1O`, in test [10], the Ki is 1800 µM. The Ratio in test [1] was determined as 0.58; in the test with Ascaris suum [2] it was 0.9; in the test with Shigella boydii [3] it was 0.84; in test [4], 0.85. For the same compound, the Vmax in the test on Ascaris suum [11] came to 0.436 µM/s. Besides, in the test with Ascaris suum [12], the Km worked out at 290 µM.

As to `CCCCCCCCc1ccc(O[C@H]2O[C@H](COS(=O)(=O)O)[C@@H](O)[C@H](O)[C@H]2O)cc1`, the Ki on Trehalose-phosphatase [13] was 5.3 µM; in test [10], 80 to 84 µM; in [14], 21 µM; in test [15], 56 µM. The Vmax in the test on Shigella boydii [16] was 0.897 µM/s; with Ascaris suum [11], 0.48 µM/s; in test [18] it was 0.173 µM/s; with Escherichia coli it was 0.0605 µM/s; in test [20], 0.0788 µM/s. For the same compound, the Km in the test with Shigella boydii [17] came out at 246 µM; with Ascaris suum [12] it was 406 µM; in test [19], 387 µM.
